Laboratory results taken from paper PMC9305408 (Chemmedchem, 2022).
Converted amounts (≈) assume the structure as drawn.

Assays:
Type in all cases: cell-based
[1] = system: Escherichia coli ATCC 25922; assay: MIC, broth microdilution; settings: ATCC25922, 24 h, read-out: minimum inhibitory concentration (MIC)
In short: (§1)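 Run by broth microdilution in Mueller-Hinton broth. A 10 mg/mL test sample was added to the first well and serially diluted 1:2 across 12 wells. Bacteria were added to about 10⁶ CFU/mL final, and plates were incubated at 37 °C for 24 h. Resazurin was then added for 2 h at 37 °C, and reduction from blue to pink scored growth. MIC was determined in triplicate.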

[2] = system: Staphylococcus aureus ATCC 29213; assay: MIC, broth microdilution; settings: ATCC29213, 24 h, read-out: minimum inhibitory concentration (MIC)
In short: as §1

[3] = system: Pseudomonas aeruginosa ATCC 27853; assay: MIC, broth microdilution; settings: ATCC27853, 24 h, read-out: minimum inhibitory concentration (MIC)
In short: as §1

[4] = system: Bacillus subtilis ATCC 3366; assay: MIC, broth microdilution; settings: ATCC3366, 24 h, read-out: minimum inhibitory concentration (MIC)
In short: as §1

[5] = system: Bacillus subtilis ATCC 3366; assay: Agar disc diffusion; settings: ATCC3366, read-out: diameter of the inhibition zone
In short: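 Agar plates (30 ml medium) were each spread with 100 μl fresh culture of one organism. Sterile 6 mm paper discs were loaded with 6 μl of 10 mg/mL test sample. Plates were sealed against evaporation and incubated at 37 °C for 24 h. Inhibition zone diameter was measured in mm, averaged over three independent determinations.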

Candida albicans [6] = assay: Agar disc diffusion; settings: 6 mm discs, 6 μl of 10 mg/mL
Aspergillus niger [7] = assay: Agar disc diffusion; settings: 6 mm discs, 6 μl of 10 mg/mL
Candida albicans [8] = assay: MIC, broth microdilution; settings: 48 h, read-out: minimum inhibitory concentration (MIC)
In short: (§2)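 Twofold serial dilutions of test compound in Mueller-Hinton broth were run across 12 wells, starting from 10 mg/mL in the first well. Fungal suspension was added at about 10⁶ CFU/mL final, then plates were incubated at 28 °C for 48 h. Resazurin was added for 2 h at 37 °C, with blue-to-pink reduction scored as growth. MIC was determined in triplicate.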

Aspergillus niger [9] = assay: MIC, broth microdilution; settings: 48 h, read-out: minimum inhibitory concentration (MIC)
In short: as §2

MIC [1] [µg/mL] | MIC [2] [µg/mL] | MIC [3] [µg/mL] | MIC [4] [µg/mL] | MIC (Candida albicans [8]) [µg/mL] | MIC (Aspergillus niger [9]) [µg/mL] | SMILES | zone of inhibition at 10000 µg/mL [5] [mm] | diameter of the inhibition zone (Candida albicans [6]) | diameter of the inhibition zone (Aspergillus niger [7])
2500 (≈ 4770 µM) | 310 (≈ 591 µM) | 2500 (≈ 4770 µM) | 78 (≈ 149 µM) |  |  | COC(=O)[C@H](C)NC(=O)c1cc(=O)n(Cc2cn(Cc3ccccc3Br)nn2)c2ccccc12 [Compound 3a4, Methyl (S)‐2‐{2‐oxo‐1‐[(1‐(2‐bromobenzyl)‐1H‐1,2,3‐triazol‐4‐yl)methyl]‐1,2‐dihydroquinoline‐4‐carboxamido}propanoate] | 18 | did not show any antifungal activity | did not show any antifungal activity
310 (≈ 696 µM) | 2500 (≈ 5610 µM) | 2500 (≈ 5610 µM) | 2500 (≈ 5610 µM) | 10000 (≈ 22400 µM) |  | COC(=O)[C@H](C)NC(=O)c1cc(=O)n(Cc2cn(Cc3ccccc3)nn2)c2ccccc12 [Compound 3a2, Methyl (S)‐2‐{2‐oxo‐1‐[(1‐benzyl‐1H‐1,2,3‐triazol‐4‐yl)methyl]‐1,2‐dihydroquinoline‐4‐carboxamido}propanoate] |  |  | 
39 (≈ 84.9 µM) | 1250 (≈ 2720 µM) | 1250 (≈ 2720 µM) | 2500 (≈ 5440 µM) | 10000 (≈ 21800 µM) |  | COC(=O)[C@H](C)NC(=O)c1cc(=O)n(Cc2cn(Cc3ccccc3C)nn2)c2ccccc12 [Compound 3a3, Methyl (S)‐2‐{2‐oxo‐1‐[(1‐(2‐methylbenzyl)‐1H‐1,2,3‐triazol‐4‐yl)methyl]‐1,2‐dihydroquinoline‐4‐carboxamido}propanoate] |  |  | 

The remaining lines, values behind:

SMILES | MIC [1] [µg/mL] | MIC [2] [µg/mL] | MIC [3] [µg/mL] | MIC [4] [µg/mL] | MIC (Candida albicans [8]) [µg/mL] | MIC (Aspergillus niger [9]) [µg/mL] | zone of inhibition at 10000 µg/mL [5] [mm] | diameter of the inhibition zone (Candida albicans [6]) | diameter of the inhibition zone (Aspergillus niger [7])
C#CCn1c(=O)cc(C(=O)N[C@@H](C)C(=O)OC)c2cc(Br)ccc21 [Compound 2 b, Methyl (S)‐6‐bromo‐2‐[2‐oxo‐1‐(prop‐2‐yn‐1‐yl)‐1,2‐dihydroquinoline‐4‐carboxamido]propanoate] | 620 (≈ 1580 µM) | 2500 (≈ 6390 µM) | 2500 (≈ 6390 µM) | 2500 (≈ 6390 µM) | 10000 (≈ 25600 µM) |  |  |  | 
C#CCn1c(=O)cc(C(=O)N[C@@H](C)C(=O)OC)c2ccccc21 [Compound 2 a, Methyl (S)‐2‐[2‐oxo‐1‐(prop‐2‐yn‐1‐yl)‐1,2‐dihydroquinoline‐4‐carbox amido]propanoate] | 620 (≈ 1990 µM) | 2500 (≈ 8000 µM) | 620 (≈ 1990 µM) | 5000 (≈ 16000 µM) |  | 10000 (≈ 32000 µM) |  |  | 
COC(=O)C(NC(=O)c1ccccc1)n1cc(Cn2c(=O)cc(C(=O)N[C@@H](C)C(=O)OC)c3ccccc32)nn1 (stereo partly drawn) [Compound 3a5, Methyl (S)‐2‐{2‐oxo‐1‐[(1‐(1‐benzamido‐2‐methoxy‐2‐oxoethyl)‐1H‐1,2,3‐triazol‐4‐yl)methyl]‐1,2‐dihydroquinoline‐4‐carboxamido}propanoate] | 19.5 (≈ 35.7 µM) | 39 (≈ 71.4 µM) | 78 (≈ 143 µM) | 310 (≈ 567 µM) | 5000 (≈ 9150 µM) | 10000 (≈ 18300 µM) |  |  | 
CCCCCn1cc(Cn2c(=O)cc(C(=O)N[C@@H](C)C(=O)OC)c3ccccc32)nn1 [Compound 3a1, Methyl (S)‐2‐{2‐oxo‐1‐[(1‐pentyl‐1H‐1,2,3‐triazol‐4‐yl)methyl]‐1,2‐dihydroquinoline‐4‐carboxamido}propanoate] | 78 (≈ 183 µM) | 1250 (≈ 2940 µM) | 2500 (≈ 5880 µM) | 310 (≈ 729 µM) |  |  |  | did not show any antifungal activity | did not show any antifungal activity
COC(=O)[C@H](C)NC(=O)c1cc(=O)n(Cc2cn(Cc3ccccc3C)nn2)c2ccc(Br)cc12 [Compound 3b3, Methyl (S)‐6‐bromo‐2‐{2‐oxo‐1‐[(1‐(2‐methylbenzyl)‐1H‐1,2,3‐triazol‐4‐yl)methyl]‐1,2‐dihydroquinoline‐4‐carboxamido}propanoate] | 620 (≈ 1150 µM) | 2500 (≈ 4640 µM) | 620 (≈ 1150 µM) | 310 (≈ 576 µM) |  |  |  | did not show any antifungal activity | did not show any antifungal activity
COC(=O)[C@H](C)NC(=O)c1cc(=O)n(Cc2cn(Cc3ccccc3Br)nn2)c2ccc(Br)cc12 [Compound 3b4, Methyl (S)‐6‐bromo‐2‐{2‐oxo‐1‐[(1‐(2‐bromobenzyl)‐1H‐1,2,3‐triazol‐4‐yl)methyl]‐1,2‐dihydroquinoline‐4‐carboxamido}propanoate] | 310 (≈ 514 µM) | 2500 (≈ 4140 µM) | 1250 (≈ 2070 µM) | 9.75 (≈ 16.2 µM) |  |  |  | did not show any antifungal activity | did not show any antifungal activity
